This passage reports number of anti-targets results from PubChem BioAssay AID651628 (The Scripps Research Institute Molecular Screening Center, 2012).

A number with no mark means an inactive call. Active and inactive are the calls of the source.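 How the source made its calls: active means at least one off-target enzyme showing weaker fluorescent probe labeling in any proteome panel; inactive means no off-target enzyme affected in any panel.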

The test deals with Membrane Proteome. In words: proteome-wide probe labelling blockade by competitive ABPP – cell lysate, gel-based fluorescence, soluble and membrane fractions, selectivity assay for PAD4 inhibitor project, late-stage follow-up (AID 651628). Conditions: MCF7 proteome, CA-Rh gel-based ABPP, anti-target count, at 10 µM, stronger effect = higher value. The method in brief: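 Material: MCF7 cell proteome, soluble or membrane fraction | Medium: DPBS | Doses: Compound at 10 or 50 µM | Schedule: Compound 1 h, probe 1 h, 25 °C | Measured by: SDS-PAGE separation with in-gel fluorescence scanning of labelled bands | Control set: DMSO-only reference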
As for `NC1=CC(=O)c2ccc(-c3ccccn3)nc2C1=O`, the number of anti-targets is 0.

On to `COC1=C(Br)C(=O)c2ncccc2C1=O`, for which the number of anti-targets was > 5 (active).

`COC1=C(I)C(=O)c2nc(C#N)ccc2C1=O`: the number of anti-targets is > 5 (active).

For `COC1=C(Br)C(=O)c2nc(-c3ccccn3)ccc2C1=O`, the number of anti-targets was > 5 (active).

Take `O=C1C=C(Br)C(=O)c2ncccc21`: the number of anti-targets was > 5 (active).

Consider `COC(=O)c1cccc(-c2ccc3c(n2)C(=O)C(N)=CC3=O)n1`, for which the number of anti-targets is 0.

`COC1=C(N)C(=O)c2nc(-c3nc(C(=O)O)c(C)c(-c4ccc(OC)c(OC)c4O)c3N)ccc2C1=O`: the number of anti-targets was 0.

As for `COC1=C(N)C(=O)c2ncccc2C1=O`, the number of anti-targets was 0.

For `NC1=CC(=O)c2cccnc2C1=O`, the number of anti-targets is 0.

Regarding `COC1=CC(=O)c2nc(C#N)ccc2C1=O`, the number of anti-targets is > 5 (active).

As to `O=C1C(O)=C(O)C(=O)c2ncccc21`, the number of anti-targets was 2 (active).

Regarding `NC1=CC(=O)c2ccc(-c3cccc(C(=O)O)n3)nc2C1=O`, the number of anti-targets is 0.

As to `COC(=O)c1nc(C(=O)OC)c(NC(C)=O)c(-c2ccccc2Br)c1C`, the number of anti-targets was 0.

Take `COC(=O)c1cccc(-c2ccc3c(n2)C(=O)C(Br)=CC3=O)n1`: the number of anti-targets was 0.
